Measurements taken from ChEMBL document CHEMBL1137665, “Antistaphylococcal activity of CG400549, a new experimental FabI inhibitor, compared with that of other agents” (2007).
≈ marks a conversion by molar mass, not a printed value.

Tests used:
Type in all cases: functional
Staphylococcus aureus [1] = test: Antimicrobial activity against vancomycin-resistant Staphylococcus aureus 509 Michigan after 14 passages by multi-step resistance selection technique
Outline: (§1)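 Multistep selection: 10 S. aureus strains (8 MRSA incl. two VRSA, two VISA; 2 MSSA) serially passaged daily at subinhibitory concentrations of each antimicrobial; MICs of mutants retested and compared with parent; clone identity versus parent confirmed by pulsed-field gel electrophoresis at study end.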

Staphylococcus aureus [2] = test: Antimicrobial activity against methicillin-resistant Staphylococcus aureus 525 after 14 passages by multi-step resistance selection technique
Outline: (§2)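 Multistep selection by daily serial passage of each strain in subinhibitory drug concentrations for the stated number of passages. Mutant MIC was then determined. Identity of mutants and parents was confirmed by pulsed-field gel electrophoresis.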

Staphylococcus aureus [3] = test: Antimicrobial activity against methicillin-resistant Staphylococcus aureus 547 after 14 passages by multi-step resistance selection technique; outline: as §2
Staphylococcus aureus [4] = test: Antimicrobial activity against vancomycin-intermediate Staphylococcus aureus 555 Hershey after 14 passages by multi-step resistance selection technique; outline: as §1

Cc1c(N)cccc1Cn1ccc(OCCc2cccs2)cc1=O [CG-400549]
MIC (Staphylococcus aureus [1]): > 64 µg/mL
MIC (Staphylococcus aureus [2]): 4 µg/mL (≈ 11.7 µM)
MIC (Staphylococcus aureus [3]): 32 µg/mL (≈ 94 µM)
MIC (Staphylococcus aureus [4]): 2 µg/mL (≈ 5.87 µM)
